Measured values reported in ChEMBL document CHEMBL4000256, “Light-Regulated NO Release as a Novel Strategy To Overcome Doxorubicin Multidrug Resistance” (ACS Med Chem Lett, 2017).
Active and inactive are the calls of the source. The calls are words filed in the database; no cut-off is given here.

Key:
M14 = experiment: Dark toxicity in human M14 cells assessed as increase in nitrite levels at 5 uM measured after 20 mins by Griess reagent based spectrophotometric method; format: cell-based; settings: m14, 20 min
[1] = molecular target: T1, Multidrug resistance-associated protein 1 (Homo sapiens, UniProt P33527); experiment: Inhibition of MRP1 in 7 mW/cm'2 irradiated human M14 cells assessed as nitration of tyrosine in MRP1 at 5 uM measured after 20 mins by immunoblotting
T1 sequence (P33527 whole entry): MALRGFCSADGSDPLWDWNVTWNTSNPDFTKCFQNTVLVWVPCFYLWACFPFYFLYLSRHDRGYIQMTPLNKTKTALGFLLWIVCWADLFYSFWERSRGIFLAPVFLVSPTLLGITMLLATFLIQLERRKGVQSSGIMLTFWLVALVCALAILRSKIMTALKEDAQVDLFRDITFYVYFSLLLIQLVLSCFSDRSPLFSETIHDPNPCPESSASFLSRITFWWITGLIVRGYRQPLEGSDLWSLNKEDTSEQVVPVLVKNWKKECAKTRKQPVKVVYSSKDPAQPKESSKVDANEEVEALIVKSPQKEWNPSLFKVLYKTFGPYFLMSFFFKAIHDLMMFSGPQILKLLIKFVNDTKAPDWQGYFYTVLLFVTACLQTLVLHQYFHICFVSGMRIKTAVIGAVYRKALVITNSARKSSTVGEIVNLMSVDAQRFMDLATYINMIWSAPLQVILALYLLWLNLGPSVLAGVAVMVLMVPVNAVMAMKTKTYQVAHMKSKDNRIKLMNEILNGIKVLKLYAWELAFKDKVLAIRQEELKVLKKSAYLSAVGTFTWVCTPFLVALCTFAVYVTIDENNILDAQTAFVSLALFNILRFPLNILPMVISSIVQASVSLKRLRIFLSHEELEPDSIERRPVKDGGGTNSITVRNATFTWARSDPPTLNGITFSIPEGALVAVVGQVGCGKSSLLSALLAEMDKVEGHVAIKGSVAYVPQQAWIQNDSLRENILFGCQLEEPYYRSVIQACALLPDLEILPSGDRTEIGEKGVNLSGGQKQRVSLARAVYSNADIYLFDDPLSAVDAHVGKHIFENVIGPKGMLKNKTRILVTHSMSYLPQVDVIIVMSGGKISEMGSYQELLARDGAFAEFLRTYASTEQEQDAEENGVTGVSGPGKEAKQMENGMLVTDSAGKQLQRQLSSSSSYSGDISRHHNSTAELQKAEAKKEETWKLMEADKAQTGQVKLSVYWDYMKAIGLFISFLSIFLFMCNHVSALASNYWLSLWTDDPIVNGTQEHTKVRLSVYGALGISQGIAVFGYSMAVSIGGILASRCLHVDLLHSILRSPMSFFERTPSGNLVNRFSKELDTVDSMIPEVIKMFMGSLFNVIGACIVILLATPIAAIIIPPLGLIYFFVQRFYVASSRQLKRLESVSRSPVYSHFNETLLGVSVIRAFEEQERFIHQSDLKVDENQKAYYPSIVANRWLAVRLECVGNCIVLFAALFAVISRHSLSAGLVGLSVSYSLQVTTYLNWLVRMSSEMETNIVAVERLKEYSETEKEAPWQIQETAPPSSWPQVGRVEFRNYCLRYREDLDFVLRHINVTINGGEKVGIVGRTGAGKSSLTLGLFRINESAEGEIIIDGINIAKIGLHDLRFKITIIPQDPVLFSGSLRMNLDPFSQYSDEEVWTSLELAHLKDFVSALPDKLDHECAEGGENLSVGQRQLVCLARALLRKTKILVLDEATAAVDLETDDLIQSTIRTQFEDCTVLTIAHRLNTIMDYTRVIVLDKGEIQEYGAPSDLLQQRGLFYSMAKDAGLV
Procedure, shortened: (§1)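 M14 melanoma cells held 20 min at room temperature in PBS under 400 nm light (7 mW/cm2) with 5 μM compound, alone or with equimolar doxorubicin. Nitrated ABC transporters (Pgp, MRP1, MRP4, BCRP) detected by immunoblot.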

Homo sapiens [2] = species: Homo sapiens; experiment: Inhibition of Pgp in 7 mW/cm'2 irradiated human M14 cells assessed as reduction in P-gp ATPase activity at 5 uM measured after 20 mins by spectrophotometric method
Procedure, shortened: (§2)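 M14 melanoma cells held 20 min at room temperature in PBS under 400 nm light (7 mW/cm2) with 5 μM compound, alone or with equimolar doxorubicin. Transporter ATPase activity then measured; n = 3.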

Fibroblast = experiment: Dark toxicity against human fibroblasts at 5 uM measured after 20 mins by spectrophotometric method; format: cell-based
Procedure, shortened: (§3)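 Human fibroblasts or rat H9c2 cardiomyocytes kept 20 min at room temperature in PBS, either in the dark or irradiated at λexc 400 nm, 7 mW/cm2, with or without 5 μM test agent. Cytotoxicity measured in triplicate; means ± SD, n = 3.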

[3] = molecular target: T1, Multidrug resistance-associated protein 1; experiment: Inhibition of MRP1 in 7 mW/cm'2 irradiated human M14 cells assessed as reduction in MRP1 ATPase activity at 5 uM measured after 20 mins by spectrophotometric method; procedure, shortened: as §2
H9c2 = experiment: Dark toxicity against rat H9c2 cells at 5 uM measured after 20 mins by spectrophotometric method; format: cell-based; settings: h9c2, 20 min; procedure, shortened: as §3
Homo sapiens [4] = species: Homo sapiens; experiment: Inhibition of ABC transporter in 7 mW/cm'2 irradiated human M14 cells assessed as increase in nitrite release at 5 uM measured after 20 mins by Griess reagent based spectrophotometric method
Procedure, shortened: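 M14 melanoma cells held 20 min at room temperature in PBS, either in the dark or under 400 nm light (7 mW/cm2), with 5 μM compound alone or alongside 5 μM doxorubicin. Nitrite in the supernatant measured by Griess assay, in triplicate, n = 3.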

[5] = molecular target: T2, ATP-binding cassette sub-family C member 4 (Homo sapiens, UniProt O15439); experiment: Inhibition of MRP4 in 7 mW/cm'2 irradiated human M14 cells assessed as nitration of tyrosine in MRP4 at 5 uM measured after 20 mins by immunoblotting; procedure, shortened: as §1
T2 sequence (O15439 whole entry): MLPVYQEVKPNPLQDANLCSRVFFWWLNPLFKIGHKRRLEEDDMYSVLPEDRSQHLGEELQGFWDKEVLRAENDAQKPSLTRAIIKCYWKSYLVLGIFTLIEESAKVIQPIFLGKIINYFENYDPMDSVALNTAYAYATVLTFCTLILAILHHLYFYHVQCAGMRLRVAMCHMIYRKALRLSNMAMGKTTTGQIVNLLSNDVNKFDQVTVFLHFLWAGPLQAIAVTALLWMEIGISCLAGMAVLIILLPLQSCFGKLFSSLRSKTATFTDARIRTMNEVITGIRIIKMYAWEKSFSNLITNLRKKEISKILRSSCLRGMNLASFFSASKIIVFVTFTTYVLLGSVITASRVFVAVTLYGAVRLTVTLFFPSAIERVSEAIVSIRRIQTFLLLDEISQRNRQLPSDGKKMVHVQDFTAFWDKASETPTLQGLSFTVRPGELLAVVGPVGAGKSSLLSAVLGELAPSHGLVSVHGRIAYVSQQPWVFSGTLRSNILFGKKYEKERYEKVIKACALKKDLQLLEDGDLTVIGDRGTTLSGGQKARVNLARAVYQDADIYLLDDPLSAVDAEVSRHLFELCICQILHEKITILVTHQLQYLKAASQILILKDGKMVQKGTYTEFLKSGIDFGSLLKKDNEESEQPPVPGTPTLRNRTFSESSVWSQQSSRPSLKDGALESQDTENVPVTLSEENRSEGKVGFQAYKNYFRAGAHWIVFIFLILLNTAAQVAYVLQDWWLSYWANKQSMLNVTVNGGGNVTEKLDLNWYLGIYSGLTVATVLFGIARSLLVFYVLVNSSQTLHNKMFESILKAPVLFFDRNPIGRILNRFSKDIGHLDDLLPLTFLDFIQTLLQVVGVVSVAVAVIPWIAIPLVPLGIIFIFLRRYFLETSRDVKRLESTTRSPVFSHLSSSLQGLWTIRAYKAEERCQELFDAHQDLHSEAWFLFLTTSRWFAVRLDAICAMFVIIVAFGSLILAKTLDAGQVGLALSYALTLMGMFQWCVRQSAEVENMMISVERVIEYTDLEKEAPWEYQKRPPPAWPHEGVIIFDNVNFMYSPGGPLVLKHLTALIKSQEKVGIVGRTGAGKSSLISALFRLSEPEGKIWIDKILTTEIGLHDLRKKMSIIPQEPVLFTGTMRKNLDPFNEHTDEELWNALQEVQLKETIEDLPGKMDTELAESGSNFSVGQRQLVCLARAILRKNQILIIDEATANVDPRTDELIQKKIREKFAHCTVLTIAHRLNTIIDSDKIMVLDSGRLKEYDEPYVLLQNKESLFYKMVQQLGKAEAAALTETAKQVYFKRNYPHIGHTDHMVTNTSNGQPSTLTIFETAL

[6] = Induction of NO release in pH 7.4 PBS irradiated with 7 mW/cm2 light at 100 uM after 0.5 hrs by Griess assay
Procedure, shortened: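 Cell-free solution, 100 μM, in PBS (pH 7.4, 10 mM, 3% DMSO) irradiated at 400 nm (7 mW/cm2) for varying times. Nitrite generated is quantified by Griess assay.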

| Structure (SMILES) | Activity (M14) | inhibition (INH) [1] | inhibition (Homo sapiens [2]) | Activity (Fibroblast) | inhibition (INH) [3] | Activity (H9c2) | inhibition (Homo sapiens [4]) | inhibition (INH) [5] | Activity [6] |
| --- | --- | --- | --- | --- | --- | --- | --- | --- | --- |
| COc1cccc2c1C(=O)c1c(O)c3c(c(O)c1C2=O)C[C@@](O)(C(=O)COC(=O)c1ccc(C(=O)NCCCNc2ccc([N+](=O)[O-])c(C(F)(F)F)c2)cc1)C[C@@H]3O[C@H]1C[C@H](N)[C@H](O)[C@H](C)O1.Cl | Non-Toxic | Active | Active | Non-Toxic | Active | Non-Toxic | Active | Active | Active |
| NCCCNc1ccc([N+](=O)[O-])c(C(F)(F)F)c1 | Non-Toxic | Active | Active | Non-Toxic | Active | Non-Toxic | Active | Active | Active |
